In ChEMBL document CHEMBL2375359, “Synthesis and antibacterial evaluation of novel pleuromutilin derivatives” (2013):
Converted amounts (≈) assume the structure as drawn.

The molecules below were run on Streptococcus agalactiae (assay: Antibacterial activity against Streptococcus agalactiae at 80 ug/ml after 24 hrs by Oxford cup assay). Details: read-out: IZ.
Assay type: functional
Outline: (§1)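 Oxford cup diffusion with clinical isolates. Inoculum made in 0.9% saline to a McFarland standard and spread evenly on nutrient agar. Compound solutions, prepared as for the agar dilution test, were added at the stated concentration to Oxford cups set equidistant on the agar surface. Inhibition zones were measured after 24 h at 37 °C.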

Compared with C=C[C@]1(C)C[C@@H](OC(=O)CSC(C)(C)CNC(=O)c2ccccc2OC)[C@]2(C)[C@H](C)CC[C@]3(CCC(=O)[C@H]32)[C@@H](C)[C@@H]1O, C=C[C@]1(C)C[C@@H](OC(=O)CSC(C)(C)CNC(=O)c2ccccc2N)[C@]2(C)[C@H](C)CC[C@]3(CCC(=O)[C@H]32)[C@@H](C)[C@@H]1O is higher in zone of inhibition at 80 µg/mL: 11.8 mm for the first, 12 mm for the second.

These molecules were tested on Streptococcus agalactiae (assay: Antibacterial activity against Streptococcus agalactiae at 160 ug/ml after 24 hrs by Oxford cup assay). Details: read-out: IZ.
Assay type: functional
Outline: as §1

Going from C=C[C@]1(C)C[C@@H](OC(=O)CSC(C)(C)CNC(=O)c2ccccc2OC)[C@]2(C)[C@H](C)CC[C@]3(CCC(=O)[C@H]32)[C@@H](C)[C@@H]1O to C=C[C@]1(C)C[C@@H](OC(=O)CSC(C)(C)CNC(=O)c2ccccc2N)[C@]2(C)[C@H](C)CC[C@]3(CCC(=O)[C@H]32)[C@@H](C)[C@@H]1O, the zone of inhibition at 160 µg/mL falls from 13 mm to 11.8 mm.

These molecules were tested on Escherichia coli (assay: Antibacterial activity against Escherichia coli at 80 ug/ml after 24 hrs by Oxford cup assay). Details: read-out: IZ.
Assay type: functional
Outline: as §1

Going from C=C[C@]1(C)C[C@@H](OC(=O)CSC(C)(C)CNC(=O)c2ccccc2OC)[C@]2(C)[C@H](C)CC[C@]3(CCC(=O)[C@H]32)[C@@H](C)[C@@H]1O to C=C[C@]1(C)C[C@@H](OC(=O)CSC(C)(C)CNC(=O)c2ccccc2N)[C@]2(C)[C@H](C)CC[C@]3(CCC(=O)[C@H]32)[C@@H](C)[C@@H]1O, the zone of inhibition at 80 µg/mL rises from 12.4 mm to 13.1 mm.

These molecules were tested on Streptococcus agalactiae (assay: Antibacterial activity against Streptococcus agalactiae at 320 ug/ml after 24 hrs by Oxford cup assay). Details: read-out: IZ.
Assay type: functional
Outline: as §1

First: C=C[C@]1(C)C[C@@H](OC(=O)CSC(C)(C)CNC(=O)c2ccccc2OC)[C@]2(C)[C@H](C)CC[C@]3(CCC(=O)[C@H]32)[C@@H](C)[C@@H]1O
Second: C=C[C@]1(C)C[C@@H](OC(=O)CSC(C)(C)CNC(=O)c2ccccc2N)[C@]2(C)[C@H](C)CC[C@]3(CCC(=O)[C@H]32)[C@@H](C)[C@@H]1O
The zone of inhibition at 320 µg/mL of the first is higher: 13.7 mm for the first, 11.9 mm for the second.

What follows are molecules tested on Escherichia coli (assay: Antibacterial activity against Escherichia coli at 160 ug/ml after 24 hrs by Oxford cup assay). Details: read-out: IZ.
Assay type: functional
Outline: as §1

Compared with C=C[C@]1(C)C[C@@H](OC(=O)CSC(C)(C)CNC(=O)c2ccccc2OC)[C@]2(C)[C@H](C)CC[C@]3(CCC(=O)[C@H]32)[C@@H](C)[C@@H]1O, C=C[C@]1(C)C[C@@H](OC(=O)CSC(C)(C)CNC(=O)c2ccccc2N)[C@]2(C)[C@H](C)CC[C@]3(CCC(=O)[C@H]32)[C@@H](C)[C@@H]1O is lower in zone of inhibition at 160 µg/mL: 15.5 mm for the first, 13.7 mm for the second.

What follows are molecules tested on Escherichia coli (assay: Antibacterial activity against Escherichia coli at 320 ug/ml after 24 hrs by Oxford cup assay). Details: read-out: IZ.
Assay type: functional
Outline: as §1

Going from C=C[C@]1(C)C[C@@H](OC(=O)CSC(C)(C)CNC(=O)c2ccccc2OC)[C@]2(C)[C@H](C)CC[C@]3(CCC(=O)[C@H]32)[C@@H](C)[C@@H]1O to C=C[C@]1(C)C[C@@H](OC(=O)CSC(C)(C)CNC(=O)c2ccccc2N)[C@]2(C)[C@H](C)CC[C@]3(CCC(=O)[C@H]32)[C@@H](C)[C@@H]1O, the zone of inhibition at 320 µg/mL falls from 17.4 mm to 13.8 mm.

The molecules below were run on Staphylococcus epidermidis (assay: Antibacterial activity against methicillin-resistant Staphylococcus epidermidis at 80 ug/ml after 24 hrs by Oxford cup assay). Details: read-out: IZ.
Assay type: functional
Outline: (§2)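 Oxford cup diffusion: clinical isolate inoculum in 0.9% saline set by McFarland standard, spread evenly on nutrient agar. Cups placed equidistant on the surface and filled with compound solutions prepared as for the agar dilution test, at several concentrations. Inhibition zone measured after 24 h at 37 °C.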

Going from C=C[C@]1(C)C[C@@H](OC(=O)CSC(C)(C)CNC(=O)c2ccccc2OC)[C@]2(C)[C@H](C)CC[C@]3(CCC(=O)[C@H]32)[C@@H](C)[C@@H]1O to C=C[C@]1(C)C[C@@H](OC(=O)CSC(C)(C)CNC(=O)c2ccccc2N)[C@]2(C)[C@H](C)CC[C@]3(CCC(=O)[C@H]32)[C@@H](C)[C@@H]1O, the zone of inhibition at 80 µg/mL rises from 10.8 mm to 15.3 mm.

These molecules were tested on Staphylococcus epidermidis (assay: Antibacterial activity against methicillin-resistant Staphylococcus epidermidis at 160 ug/ml after 24 hrs by Oxford cup assay). Details: read-out: IZ.
Assay type: functional
Outline: as §2

Going from C=C[C@]1(C)C[C@@H](OC(=O)CSC(C)(C)CNC(=O)c2ccccc2OC)[C@]2(C)[C@H](C)CC[C@]3(CCC(=O)[C@H]32)[C@@H](C)[C@@H]1O to C=C[C@]1(C)C[C@@H](OC(=O)CSC(C)(C)CNC(=O)c2ccccc2N)[C@]2(C)[C@H](C)CC[C@]3(CCC(=O)[C@H]32)[C@@H](C)[C@@H]1O, the zone of inhibition at 160 µg/mL rises from 12.5 mm to 16 mm.

The molecules below were run on Staphylococcus epidermidis (assay: Antibacterial activity against methicillin-resistant Staphylococcus epidermidis at 320 ug/ml after 24 hrs by Oxford cup assay). Details: read-out: IZ.
Assay type: functional
Outline: as §2

Going from C=C[C@]1(C)C[C@@H](OC(=O)CSC(C)(C)CNC(=O)c2ccccc2OC)[C@]2(C)[C@H](C)CC[C@]3(CCC(=O)[C@H]32)[C@@H](C)[C@@H]1O to C=C[C@]1(C)C[C@@H](OC(=O)CSC(C)(C)CNC(=O)c2ccccc2N)[C@]2(C)[C@H](C)CC[C@]3(CCC(=O)[C@H]32)[C@@H](C)[C@@H]1O, the zone of inhibition at 320 µg/mL rises from 13.5 mm to 17.4 mm.

These molecules were tested on Staphylococcus aureus (assay: Antibacterial activity against methicillin-resistant Staphylococcus aureus at 80 ug/ml after 24 hrs by Oxford cup assay). Details: read-out: IZ.
Assay type: functional
Outline: as §2

Compared with C=C[C@]1(C)C[C@@H](OC(=O)CSC(C)(C)CNC(=O)c2ccccc2OC)[C@]2(C)[C@H](C)CC[C@]3(CCC(=O)[C@H]32)[C@@H](C)[C@@H]1O, C=C[C@]1(C)C[C@@H](OC(=O)CSC(C)(C)CNC(=O)c2ccccc2N)[C@]2(C)[C@H](C)CC[C@]3(CCC(=O)[C@H]32)[C@@H](C)[C@@H]1O is higher in zone of inhibition at 80 µg/mL: 9.5 mm for the first, 16.6 mm for the second.

Each molecule was assayed on Staphylococcus aureus (assay: Antibacterial activity against methicillin-resistant Staphylococcus aureus at 160 ug/ml after 24 hrs by Oxford cup assay). Details: read-out: IZ.
Assay type: functional
Outline: as §2

Compared with C=C[C@]1(C)C[C@@H](OC(=O)CSC(C)(C)CNC(=O)c2ccccc2OC)[C@]2(C)[C@H](C)CC[C@]3(CCC(=O)[C@H]32)[C@@H](C)[C@@H]1O, C=C[C@]1(C)C[C@@H](OC(=O)CSC(C)(C)CNC(=O)c2ccccc2N)[C@]2(C)[C@H](C)CC[C@]3(CCC(=O)[C@H]32)[C@@H](C)[C@@H]1O is higher in zone of inhibition at 160 µg/mL: 12.1 mm for the first, 18.9 mm for the second.

Each molecule was assayed on Staphylococcus aureus (assay: Antibacterial activity against methicillin-resistant Staphylococcus aureus at 320 ug/ml after 24 hrs by Oxford cup assay). Details: read-out: IZ.
Assay type: functional
Outline: as §2

Going from C=C[C@]1(C)C[C@@H](OC(=O)CSC(C)(C)CNC(=O)c2ccccc2OC)[C@]2(C)[C@H](C)CC[C@]3(CCC(=O)[C@H]32)[C@@H](C)[C@@H]1O to C=C[C@]1(C)C[C@@H](OC(=O)CSC(C)(C)CNC(=O)c2ccccc2N)[C@]2(C)[C@H](C)CC[C@]3(CCC(=O)[C@H]32)[C@@H](C)[C@@H]1O, the zone of inhibition at 320 µg/mL rises from 12.4 mm to 19.6 mm.

What follows are molecules tested on Streptococcus agalactiae (assay: Antibacterial activity against Streptococcus agalactiae after 48 hrs by agar dilution method). Details: not given.
Assay type: functional
Outline: (§3)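 Agar dilution per NCCLS on clinical isolates. 2-fold serial dilutions of compound (2 mL) mixed into 18 mL hot Mueller-Hinton agar. Inoculum from blood slants, adjusted to approx. 10⁵–10⁶ cfu/mL in sterile 0.90% NaCl, then spotted onto the plates. Incubated 36.5 °C, 48 h. MIC is the lowest concentration giving complete growth inhibition. Run in triplicate at pH 7.40.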

Going from C=C[C@]1(C)C[C@@H](OC(=O)CSC(C)(C)CNC(=O)c2ccccc2OC)[C@]2(C)[C@H](C)CC[C@]3(CCC(=O)[C@H]32)[C@@H](C)[C@@H]1O to C=C[C@]1(C)C[C@@H](OC(=O)CSC(C)(C)CNC(=O)c2ccccc2N)[C@]2(C)[C@H](C)CC[C@]3(CCC(=O)[C@H]32)[C@@H](C)[C@@H]1O, the MIC falls from 2 µg/mL (≈ 3.33 µM) to 0.5 µg/mL (≈ 0.855 µM) (4-fold).

What follows are molecules tested on Escherichia coli (assay: Antibacterial activity against Escherichia coli after 48 hrs by agar dilution method). Details: not given.
Assay type: functional
Outline: as §3

Compared with C=C[C@]1(C)C[C@@H](OC(=O)CSC(C)(C)CNC(=O)c2ccccc2OC)[C@]2(C)[C@H](C)CC[C@]3(CCC(=O)[C@H]32)[C@@H](C)[C@@H]1O, C=C[C@]1(C)C[C@@H](OC(=O)CSC(C)(C)CNC(=O)c2ccccc2N)[C@]2(C)[C@H](C)CC[C@]3(CCC(=O)[C@H]32)[C@@H](C)[C@@H]1O is 2-fold lower in MIC: 4 µg/mL (≈ 6.67 µM) for the first, 2 µg/mL (≈ 3.42 µM) for the second.

Each molecule was assayed on Staphylococcus epidermidis (assay: Antibacterial activity against methicillin-resistant Staphylococcus epidermidis after 48 hrs by agar dilution method). Details: not given.
Assay type: functional
Outline: (§4)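 Agar dilution per NCCLS: 2-fold serial dilutions incorporated into hot Mueller-Hinton agar. Clinical isolates grown from blood slants, suspended in sterile 0.90% NaCl to about 10⁵–10⁶ cfu/mL, spotted onto plates. Incubation 36.5 °C, 48 h. MIC taken as the lowest concentration giving complete growth inhibition. Run in triplicate at pH 7.40.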

Compared with C=C[C@]1(C)C[C@@H](OC(=O)CSC(C)(C)CNC(=O)c2ccccc2OC)[C@]2(C)[C@H](C)CC[C@]3(CCC(=O)[C@H]32)[C@@H](C)[C@@H]1O, C=C[C@]1(C)C[C@@H](OC(=O)CSC(C)(C)CNC(=O)c2ccccc2N)[C@]2(C)[C@H](C)CC[C@]3(CCC(=O)[C@H]32)[C@@H](C)[C@@H]1O is 16-fold lower in MIC: 8 µg/mL (≈ 13.3 µM) for the first, 0.5 µg/mL (≈ 0.855 µM) for the second.

What follows are molecules tested on Staphylococcus aureus (assay: Antibacterial activity against methicillin-resistant Staphylococcus aureus after 48 hrs by agar dilution method). Details: not given.
Assay type: functional
Outline: as §4

First: C=C[C@]1(C)C[C@@H](OC(=O)CSC(C)(C)CNC(=O)c2ccccc2OC)[C@]2(C)[C@H](C)CC[C@]3(CCC(=O)[C@H]32)[C@@H](C)[C@@H]1O
Second: C=C[C@]1(C)C[C@@H](OC(=O)CSC(C)(C)CNC(=O)c2ccccc2N)[C@]2(C)[C@H](C)CC[C@]3(CCC(=O)[C@H]32)[C@@H](C)[C@@H]1O
The MIC of the first is 4-fold lower: 0.25 µg/mL (≈ 0.417 µM) for the first, 1 µg/mL (≈ 1.71 µM) for the second.
